Source: ChEMBL document CHEMBL2331511, “Novel soluble myeloid cell leukemia sequence 1 (Mcl-1) inhibitor (E,E)-2-(benzylaminocarbonyl)-3-styrylacrylonitrile (4g) developed using a fragment-based approach” (Eur J Med Chem, 2013)
Converted amounts (≈) assume the structure as drawn. The source made the active and inactive calls. The calls are words filed in the database; no cut-off is given here.

How the values were obtained:
[1] = biological target: T1, Induced myeloid leukemia cell differentiation protein Mcl-1 (Homo sapiens, UniProt Q07820); assay: Binding affinity to his-tagged Mcl-1 (unknown origin) expressed in Escherichia coli BL21 (DE3) cells by ITC analysis
Method in brief: (§1)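 Isothermal titration calorimetry at 25 °C in 20 mM Tris pH 8.0, 150 mM NaCl, 1% DMSO; twelve 3 μL injections of 300 μM ligand into 30 μM protein. Heats corrected against buffer-only titrations run the same way, and Kd obtained by integrating the raw data and fitting to a one-site model.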

[2] = biological target: Bcl-2-like protein 1 (Homo sapiens, UniProt Q07817); assay: Binding affinity to Bcl-xL (unknown origin)
[3] = biological target: Induced myeloid leukemia cell differentiation protein Mcl-1 (Homo sapiens, UniProt Q07820, R263A); assay: Binding affinity to his-tagged Mcl-1 R263A mutant (unknown origin) expressed in Escherichia coli BL21 (DE3) cells by ITC analysis; method in brief: as §1
[4] = test system: HL-60; assay: Induction of apoptosis in human HL60 cells after 48 hrs by annexin V flow cytometry; type: functional, cell-based; conditions: HL-60, 48 h
Method in brief: (§2)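 Cells exposed to graded concentrations of ligand for 48 h; percentage of apoptotic cells measured by Annexin V flow cytometry, and IC50 taken from the concentration–response.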

[5] = Solubility of the compound in 9:1 ratio of water:ethanol by HPLC analysis; type: physicochemical; conditions: 9:1 water:ethanol
[6] = Solubility of the compound in 100 % ethanol by HPLC analysis; type: physicochemical
[7] = test system: MCF7; assay: Induction of apoptosis in human MCF7 cells after 48 hrs by annexin V flow cytometry; type: functional, cell-based; conditions: MCF7, 48 h; method in brief: as §2
[8] = test system: NCI-H23; assay: Induction of apoptosis in human NCI-H23 cells after 48 hrs by annexin V flow cytometry; type: functional, cell-based; conditions: NCI-H23, 48 h; method in brief: as §2
[9] = biological target: Apoptosis regulator Bcl-2 (Homo sapiens) (UniProt P10415); assay: Binding affinity to recombinant human Bcl-2
[10] = biological target: T1, Induced myeloid leukemia cell differentiation protein Mcl-1; assay: Binding affinity to Mcl-1 (unknown origin) by two-dimensional [15N/1H] NMR analysis
[11] = test system: NCI-H23; assay: Ratio of IC50 for human HL60 cells to IC50 for human NCI-H23 cells; type: functional
[12] = test system: H22; assay: Induction of apoptosis in mouse H22 cells after 48 hrs by annexin V flow cytometry; type: functional, cell-based; conditions: H22, 48 h; method in brief: as §2

Chain of Induced myeloid leukemia cell differentiation protein Mcl-1 (Homo sapiens, UniProt Q07820, R263A) (Q07820 whole entry R263A): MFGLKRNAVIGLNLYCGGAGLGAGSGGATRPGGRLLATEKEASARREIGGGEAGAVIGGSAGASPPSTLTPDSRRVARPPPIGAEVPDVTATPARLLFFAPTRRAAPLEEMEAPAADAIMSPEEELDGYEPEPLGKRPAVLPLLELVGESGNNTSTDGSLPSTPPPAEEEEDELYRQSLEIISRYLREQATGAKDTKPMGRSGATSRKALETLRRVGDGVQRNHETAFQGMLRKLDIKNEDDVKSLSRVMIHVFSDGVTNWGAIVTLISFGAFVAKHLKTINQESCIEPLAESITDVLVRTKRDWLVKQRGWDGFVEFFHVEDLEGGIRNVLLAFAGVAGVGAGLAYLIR
Chain of Bcl-2-like protein 1 (Q07817 whole entry): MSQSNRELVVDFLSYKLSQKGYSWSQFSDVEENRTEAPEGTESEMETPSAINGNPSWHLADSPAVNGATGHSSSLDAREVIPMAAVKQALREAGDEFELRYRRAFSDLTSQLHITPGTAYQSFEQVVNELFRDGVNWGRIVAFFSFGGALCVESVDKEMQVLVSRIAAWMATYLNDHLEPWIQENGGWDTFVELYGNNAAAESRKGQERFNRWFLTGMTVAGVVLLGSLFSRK
T1 sequence (Q07820 whole entry): as the sequence (Q07820 whole entry R263A) above, with A263R counted along it
Chain of Apoptosis regulator Bcl-2 (Homo sapiens) (P10415 whole entry): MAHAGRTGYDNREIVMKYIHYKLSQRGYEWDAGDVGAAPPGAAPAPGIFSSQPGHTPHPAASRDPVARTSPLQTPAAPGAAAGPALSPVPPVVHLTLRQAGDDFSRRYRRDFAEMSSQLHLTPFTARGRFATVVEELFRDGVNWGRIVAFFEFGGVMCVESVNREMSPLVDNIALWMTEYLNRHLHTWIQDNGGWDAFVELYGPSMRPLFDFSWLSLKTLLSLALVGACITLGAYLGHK

Row | Compound | Kd ([1]; read-out: Kd) [µM] | Kd ([1]; read-out: pKd (converted)) [µM] | also measured
1 | O=C1C(=O)c2cccc3cccc1c23 [ACENAPHTHOQUINONE] | 325 | 324 | 
2 | CCCNC(=O)CC#N | 4.28 | 4.27 | 
3 | O=C(Nc1cc(S(=O)(=O)c2ccc(Cl)cc2)ccc1Cl)c1cc(Cl)cc(Br)c1O |  |  | Ki [2]: 4.1 µM
4 | N#C/C(=C\c1ccccc1)C(N)=O | 2.21 | 2.19 | 
5 | N#CCC(N)=O [CYANOACETAMIDE] | 13.5 | 13.5 | Kd [3]: > 1000 µM
6 | COC1=CC(c2cc3ccccc3[nH]2)=N/C1=C/c1[nH]cc(C)c1C |  |  | Ki [2]: 4.69 µM
7 | N#CCC(=O)NCc1ccccc1 | 1.58 | 1.58 | Kd [3]: 90.8 µM
8 | C1CSCCN1 [THIOMORPHOLINE] | > 1000 |  | 
9 | CCNC(=O)CC#N | 6.65 | 6.61 | 
10 | Cc1cc2c(C(C)C)c(O)c(O)c(C=O)c2c(O)c1-c1c(C)cc2c(C(C)C)c(O)c(O)c(C=O)c2c1O [GOSSYPOL] | 2.65 | 2.63 | 
11 | N#Cc1c(-c2ccc3c(c2)OCO3)cc(-c2ccccc2O)[nH]c1=O |  |  | Ki [2]: 5.1 µM
12 | CNC(=O)CC#N | 8.27 | 8.32 | 
13 | CCCC(CSc1ccccc1)Nc1ccc(S(=O)(=O)NC(=O)c2ccc(N3CCN(Cc4ccccc4-c4ccc(Cl)cc4)CC3)cc2)cc1[N+](=O)[O-] (configuration not stated) |  |  | Ki [2]: 0.021 µM
14 | NC(=O)c1ccccc1C(=O)c1ccc(Sc2ccc(Cl)cc2)c([N+](=O)[O-])c1 |  |  | Ki [2]: 0.5 µM
15 | N#C/C(=C\C=C\c1ccccc1)C(N)=O | 1.06 | 1.07 | Kd [3]: 46.2 µM

Now from value to compound, other results behind:

Row | Kd ([1]; read-out: Kd) [µM] | Kd ([1]; read-out: pKd (converted)) [µM] | Compound | also measured
16 | 1.83 | 1.82 | N#CC1=C2C(=NC1=O)c1cccc3cccc2c13 | 
17 | 1.45 | 1.45 | CCC(C)(C)c1ccc(Oc2ccc3c(=C(C#N)C#N)c(=O)c4cccc2c43)cc1 | 
18 | 52.3 | 52.5 | N#CC(C#N)=c1c(=O)c2cccc3cccc1c32 | Kd [3]: 51.4 µM
19 | 4.24 | 4.27 | N#CC(C#N)=c1c(=O)c2cccc3c(Oc4ccc(Cl)cc4)ccc1c32 | 
20 | 3.71 | 3.72 | CC(C)c1ccc(Oc2ccc3c(=C(C#N)C#N)c(=O)c4cccc2c43)cc1 | 
21 | 4.93 | 4.9 | COc1ccc(Oc2ccc3c(=C(C#N)C#N)c(=O)c4cccc2c43)cc1 | 
22 | 0.16 | 0.158 | N#C/C(=C\C=C\c1ccccc1)C(=O)NCc1ccccc1 | IC50 [4]: 47.2 µM; solubility [5]: 200 µg/mL; solubility [6]: 4000 µg/mL (≈ 13.9 mM); IC50 [7]: 5.4 µM; IC50 [8]: 380 nM; Activity [9]: inactive; Activity [10]: Active; Ratio IC50 [11]: 100; IC50 [12]: 3.2 µM; Kd [3]: 6.72 µM
